Measurements taken from article PMC3510669 (Journal of immunology (Baltimore, Md. : 1950), 2010).

Test system: naïve CD4^+ T cells
Test: pMHCII tetramer-based cell enrichment of spleen and lymph node cells
Parameters: species or system mouse
Conditions: B6 mice; for fold smaller than the 2W:I-A^b-specific naïve population: spleen and lymph nodes (3K: spleen and lymph nodes or thymus), Fig. 3B, C, 4D; for size of naïve CD4+ T cell population specific for peptide:I-A^b: spleen and lymph nodes, mean, Fig. 4D, 6D
In short: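 Spleen and lymph node cells from individual naïve B6 mice were enriched with peptide:I-A^b tetramers. Tetramer-binding CD4⁺ T cells were counted as total cells per mouse, and group means were taken across individual mice.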

| Sequence | fold smaller than the 2W:I-A^b-specific naïve population [fold] | size of naïve CD4+ T cell population specific for peptide:I-A^b [cells] |
| --- | --- | --- |
| EAGGALANGAVDSA [2G] | 6 | 62 ± 13 |
| EAGGALANWAVDSA [1G] | 3 | 127 ± 39 |
| EARGALANWAVDSA [1R] | 3 | 108 ± 36 |
